Experimental data collected from several papers.
Each line is one published result; the experiments were not run side by side.
Organism: Staphylococcus aureus
Effect on: microbial growth

SMILES | technique | strain | time | setting | MIC
CN[C@H](CC(C)C)C(=O)N[C@H]1C(=O)N[C@@H](CC(N)=O)C(=O)N[C@H]2C(=O)N[C@H]3C(=O)N[C@H](C(=O)N[C@H](C(=O)O)c4cc(O)cc(O)c4-c4cc3ccc4O)[C@H](O[C@H]3C[C@](C)(N)[C@@H](O)[C@H](C)O3)c3ccc(c(Cl)c3)Oc3cc2cc(c3O[C@@H]2O[C@H](CO)[C@@H](O)[C@H](O)[C@H]2O[C@H]2C[C@](C)(NCc3ccc(-c4ccc(Cl)cc4)cc3)[C@@H](O)[C@H](C)O2)Oc2ccc(cc2Cl)[C@H]1O | broth dilution |  |  |  | 2 µM
CCCCCCC#Cc1cncc(-c2nnc(SCc3ccc(Cl)cc3)n2CCCN)c1 | broth dilution | ATCC29213 |  |  | 8 µg/mL
CN[C@H](CC(C)C)C(=O)N[C@H]1C(=O)N[C@@H](CC(N)=O)C(=O)N[C@H]2C(=O)N[C@H]3C(=O)N[C@H](C(=O)N[C@H](C(=O)O)c4cc(O)cc(O)c4-c4cc3ccc4O)[C@H](O)c3ccc(c(Cl)c3)Oc3cc2cc(c3O[C@@H]2O[C@H](CO)[C@@H](O)[C@H](O)[C@H]2O[C@H]2C[C@](C)(N)[C@H](O)[C@H](C)O2)Oc2ccc(cc2Cl)[C@H]1O | agar dilution | ATCC43300 |  |  | 2 µg/mL
CCN1CCC(CCNCc2cc3cc(-c4ccccc4)ccc3nc2SCc2ccccc2)CC1 | broth dilution |  |  |  | 4 µg/mL
COc1c(N2C[C@@H]3CCCN[C@@H]3C2)c(F)cc2c(=O)c(C(=O)O)cn(C3CC3)c12 | agar dilution | ATCC43300 |  |  | 0.5 µg/mL
CCCCCCCCN=c1ccn(CCCCCCCCCCn2ccc(=NCCCCCCCC)cc2)cc1 |  | ATCC33591 MRSA |  | drug-resistant strain | 1 µM
[H]/N=C(/N)N[C@H]1[C@H](O)[C@@H](O)[C@H](O[C@@H]2O[C@@H](C)[C@](O)(C=O)[C@H]2O[C@@H]2O[C@@H](CO)[C@H](O)[C@@H](O)[C@@H]2NC)[C@@H](N/C(N)=N\[H])[C@@H]1O | broth dilution | ATCC6538 |  |  | 15 µg/mL
CN[C@H](CC(C)C)C(=O)N[C@H]1C(=O)N[C@@H](CC(N)=O)C(=O)N[C@H]2C(=O)N[C@H]3C(=O)N[C@H](C(=O)N[C@H](C(=O)O)c4cc(O)cc(O)c4-c4cc3ccc4O)[C@H](O)c3ccc(c(Cl)c3)Oc3cc2cc(c3O[C@@H]2O[C@H](CO)[C@@H](O)[C@H](O)[C@H]2O[C@H]2C[C@](C)(N)[C@H](O)[C@H](C)O2)Oc2ccc(cc2Cl)[C@H]1O | broth dilution | ATCCBAA44 BAA44 |  |  | 1 µg/mL
CCCCCCC#Cc1cncc(-c2nnc(SCc3cc([N+](=O)[O-])cc([N+](=O)[O-])c3)n2CCCN)c1 | broth dilution | ATCC29213 |  |  | 8 µg/mL
O=C(N[C@H](CO)[C@H](O)c1ccc([N+](=O)[O-])cc1)C(Cl)Cl | broth dilution |  |  |  | 64 µg/mL
CN[C@H](CC(C)C)C(=O)N[C@H]1C(=O)N[C@@H](CC(N)=O)C(=O)N[C@H]2C(=O)N[C@H]3C(=O)N[C@H](C(=O)N[C@H](C(=O)O)c4cc(O)cc(O)c4-c4cc3ccc4O)[C@H](O)c3ccc(c(Cl)c3)Oc3cc2cc(c3O[C@@H]2O[C@H](CO)[C@@H](O)[C@H](O)[C@H]2O[C@H]2C[C@](C)(N)[C@H](O)[C@H](C)O2)Oc2ccc(cc2Cl)[C@H]1O | broth dilution | ATCC29213 |  |  | 0.67 µM
Cc1ccc2[nH]nc(-c3nnc(Nc4ccc(O)cc4)s3)c2c1 |  | ATCC29213 |  |  | 18.3 µg/mL
O=C(N[C@H](CO)[C@H](O)c1ccc([N+](=O)[O-])cc1)C(Cl)Cl | broth dilution | ATCC25923 |  |  | 6.25 µg/mL
C=C[C@]1(C)C[C@@H](OC(=O)CS[C@@H]2C[C@H]3CC[C@@H](C2)N3C)[C@]2(C)[C@H](C)CC[C@]3(CCC(=O)[C@H]32)[C@@H](C)[C@@H]1O | agar dilution | ATCC29213 |  |  | 0.0625 µg/mL
Cc1ccc2[nH]nc(-c3nnc(Nc4ccc(Cl)cc4)s3)c2c1 |  | ATCC29213 |  |  | 44.5 µg/mL
CCC[C@@H]1C[C@@H](C(=O)N[C@@H]([C@H]2O[C@H](SC)[C@H](O)[C@@H](O)[C@H]2O)[C@@H](C)O)N(C)C1 | broth dilution | USA300 |  |  | 2 µg/mL
COc1c(N2C[C@@H]3CCCN[C@@H]3C2)c(F)cc2c(=O)c(C(=O)O)cn(C3CC3)c12 | broth dilution | ATCC33591 MRSA |  |  | 0.125 µg/mL
CC[C@H]1OC(=O)[C@H](C)[C@@H](O[C@H]2C[C@@](C)(OC)[C@@H](O)[C@H](C)O2)[C@H](C)[C@@H](O[C@@H]2O[C@H](C)C[C@H](N(C)C)[C@H]2O)[C@](C)(O)C[C@@H](C)CN(C)[C@H](C)[C@@H](O)[C@]1(C)O | broth dilution | ATCCBAA44 BAA44 |  |  | > 64 µg/mL
CCCCCCC#Cc1cncc(-c2nnc(SCc3cc(C(F)(F)F)cc(C(F)(F)F)c3)n2CCCN)c1 | broth dilution | MRSA |  |  | 4 µg/mL
CCN1CCC(CCNCc2cc3cc(Br)ccc3nc2SCc2ccccc2)CC1 | broth dilution |  |  |  | 32 µg/mL
CC1(C)S[C@@H]2[C@H](NC(=O)[C@H](N)c3ccccc3)C(=O)N2[C@H]1C(=O)O | agar dilution | ATCC43300 |  |  | > 128 µg/mL
CC1(C)S[C@@H]2[C@H](NC(=O)[C@H](N)c3ccccc3)C(=O)N2[C@H]1C(=O)O | broth dilution | ATCC25923 | 12 h |  | 0.13 µg/mL
N=c1sc(C(=O)c2ccc(Nc3cnccn3)cc2)nn1-c1ccccc1 | broth dilution | ATCC25923 |  |  | 50 µg/mL
CC(=O)NC[C@H]1CN(c2ccc(N3CCOCC3)c(F)c2)C(=O)O1 | broth dilution | USA300 |  |  | 1 µg/mL
COc1ccc(-n2nc(C(=O)c3ccc(Nc4cnccn4)cc3)sc2=N)cc1 | broth dilution | ATCC25923 |  |  | 6.25 µg/mL
Cc1ccc2[nH]nc(-c3nnc(Nc4cc(Cl)cc(Br)c4)s3)c2c1 |  | ATCC29213 |  |  | 204 µg/mL
CC(=O)NC[C@H]1CN(c2ccc(N3CCOCC3)c(F)c2)C(=O)O1 | agar dilution | ATCC43300 |  |  | 2 µg/mL
Cc1cc(O)cc(Nc2nnc(-c3n[nH]c4ccc(C)cc34)s2)c1 |  | ATCC29213 |  |  | 87.6 µg/mL
CNC(C)C1CCC(N)C(OC2C(N)CC(N)C(OC3OCC(C)(O)C(NC)C3O)C2O)O1 (stereo not drawn) | broth dilution |  |  |  | 2 µg/mL
[H]/N=C(\N/C(=N/[H])NCCCCCCNC(=N)NC(=N)Nc1ccc(Cl)cc1)Nc1ccc(Cl)cc1 |  | MSSA |  |  | 0.5 µM
